Laboratory results from ChEMBL document CHEMBL1156264, “Synthesis and structure-activity relationships of dimeric peptide antagonists of the human immunoglobulin G-human neonatal Fc receptor (IgG-FcRn) interaction” (J Med Chem, 2010).
pIC50, pKd: −log10 of the molar value. Active and inactive are the calls of the source. No cut-off for these calls is given here. Numbered stars: 1 amine (or outer) side, 2 acyl side, 3 side chain; on linkers, the order of the positions; unused ones are H or OH. Bridge positions count the residues as written; N and C are the ends. Square brackets hold non-standard residues; d marks the D form. Peptide text beside a SMILES is read from it. I, II: the chains in the order shown. X3 = CN(CCCNC(=O)CCNC(=O)CCSCC(=O)[*:1])CCCNC(=O)CCNC(=O)CCSCC(=O)[*:2]; Phe(4-guanidino) = N=C(N)Nc1ccc(C[C@H](N)C(=O)O)cc1; X1 = O=C(C(=O)[*:2])[C@H](Cc1ccc(O)cc1)N[*:1]; NMeL = CN[C@@H](CC(C)C)C(=O)O; Pen = CC(C)(S)[C@H](N)C(=O)O; X4 = O=C(CSCC(=O)[*:2])[*:1]; Sar = CNCC(=O)O

Key:
[1] = molecular target: T1, IgG receptor FcRn large subunit p51 (Homo sapiens, UniProt P55899); assay: Binding affinity to soluble human FcRn at pH 7.4 by surface plasmon resonance assay
Procedure, shortened: (§1)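 shFcRn was amine-coupled to a CM5 dextran chip, and peptide dilutions were run at pH 6 or pH 7.4 on a Biacore 3000 or T100. The equilibrium response was plotted against concentration and fitted to a steady-state affinity model to give Kd.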

[2] = molecular target: T1, IgG receptor FcRn large subunit p51; assay: Binding affinity to soluble human FcRn at pH 6 by surface plasmon resonance assay; procedure, shortened: as §1
[3] = molecular target: T1, IgG receptor FcRn large subunit p51; assay: Inhibition of IgG binding to soluble human FcRn after 2 hrs by competition ELISA
[4] = molecular target: T1, IgG receptor FcRn large subunit p51; assay: Ratio of QRF-Asp-TGHFGGLYP-Lys-NGP IC50 to compound IC50 for soluble human FcRn
Mus musculus = assay: Increase in human IgG catabolism in endogenous FcRn/beta2m gene knockout TG32B transgenic mouse harboring human FcRn at 2.5 mg/kg, iv QD for 4 consecutive days measured after 24 hrs by ELISA; format: functional, organism-based; set-up: dose 2.5 mg/kg
Procedure, shortened: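 TG32B mice (muFcRn−/−, muβ2m−/−, huFcRn+/+, huβ2m+/+), 4 per group, got 500 mg/kg hIgG (pooled subtypes) iv at 0 h. Peptide or vehicle (20 mM sodium acetate, pH 5) was given iv at 24, 48, 72 and 96 h. Blood was taken before each injection and at 30, 120 and 168 h. Serum hIgG was measured by ELISA: goat anti-hIgG(Fab) capture, goat anti-hIgG(Fc)-HRP detection.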

[5] = molecular target: T1, IgG receptor FcRn large subunit p51; assay: Ratio of RF-Pen-TGHFG-Sar-NMeLeu-YPC IC50 to compound IC50 for soluble human FcRn

T1 sequence (P55899 whole entry): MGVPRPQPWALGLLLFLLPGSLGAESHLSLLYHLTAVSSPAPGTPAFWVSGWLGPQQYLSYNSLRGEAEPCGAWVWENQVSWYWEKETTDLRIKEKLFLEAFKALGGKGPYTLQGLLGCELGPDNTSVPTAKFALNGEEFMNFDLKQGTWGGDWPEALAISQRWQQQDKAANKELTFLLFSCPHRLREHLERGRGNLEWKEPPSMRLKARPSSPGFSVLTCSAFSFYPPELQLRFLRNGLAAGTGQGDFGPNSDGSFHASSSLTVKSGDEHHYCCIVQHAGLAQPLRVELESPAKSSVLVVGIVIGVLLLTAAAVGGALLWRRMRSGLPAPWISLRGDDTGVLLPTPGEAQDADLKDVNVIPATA

pKd [1]	pKd [2]	pIC50 [3]	Ratio IC50 [4]	Ratio IC50 [5]	Compound	Activity (Mus musculus)
7.13	7.21	6.00	–	–	CC(=O)N[C@@H](CCCNC(=N)N)C(=O)N[C@@H](Cc1ccccc1)C(=O)N[C@@H]1C(=O)N[C@@H]([C@@H](C)O)C(=O)NCC(=O)N[C@@H](Cc2ccc(NC(=N)N)cc2)C(=O)NCC(=O)N(C)CC(=O)N(C)[C@@H](CC(C)C)C(=O)N[C@@H](Cc2ccc(O)cc2)C(=O)C(=O)N2CCC[C@H]2C(=O)N[C@H](C(N)=O)CSSC1(C)C (Ac-RF[Pen]TG[Phe(4-guanidino)]G[Sar][NMeL][X1]PC-NH2; disulfide 3-12)	–
6.77	7.51	6.28	–	–	CC(=O)N[C@@H](CCCNC(=N)N)C(=O)N[C@@H](Cc1ccccc1)C(=O)N[C@@H]1C(=O)N[C@@H]([C@@H](C)O)C(=O)NCC(=O)N[C@@H](Cc2c[nH]cn2)C(=O)N[C@@H](Cc2ccccc2)C(=O)NCC(=O)N(C)CC(=O)N(C)[C@@H](CC(C)C)C(=O)N[C@@H](Cc2ccc(O)cc2)C(=O)C(=O)N2CCC[C@H]2C(=O)N[C@H](C(N)=O)CSSC1(C)C	–
–	5.23	4.43	–	–	CC(=O)N[C@@H](CCCNC(=N)N)C(=O)N[C@@H](Cc1ccccc1)C(=O)N[C@H]1CSSC[C@@H](C(N)=O)NC(=O)[C@@H]2CCCN2C(=O)C(=O)[C@H](Cc2ccc(O)cc2)NC(=O)[C@H](CC(C)C)NC(=O)CNC(=O)CNC(=O)[C@H](Cc2ccccc2)NC(=O)[C@H](Cc2cnc[nH]2)NC(=O)CNC(=O)[C@H]([C@@H](C)O)NC1=O	–
6.03	6.85	5.72	–	–	CC(=O)N[C@@H](CCCNC(=N)N)C(=O)N[C@@H](Cc1ccccc1)C(=O)N[C@H]1CC(=O)NCCCC[C@@H](C(N)=O)NC(=O)[C@@H]2CCCN2C(=O)C(=O)[C@H](Cc2ccc(O)cc2)NC(=O)[C@H](CC(C)C)N(C)C(=O)CN(C)C(=O)CNC(=O)[C@@H](Cc2ccccc2)NC(=O)[C@H](Cc2c[nH]cn2)NC(=O)CNC(=O)[C@H]([C@@H](C)O)NC1=O	–
6.02	6.82	5.96	–	–	CC(=O)N[C@@H](CCCNC(=N)N)C(=O)N[C@@H](Cc1ccccc1)C(=O)N[C@@H]1C(=O)N(C)[C@@H](C)C(=O)NCC(=O)N[C@@H](Cc2cnc[nH]2)C(=O)N[C@@H](Cc2ccccc2)C(=O)N[C@H]2CCCN(CC(=O)N(C)[C@@H](CC(C)C)C(=O)N[C@@H](Cc3ccc(O)cc3)C(=O)C(=O)N3CCC[C@H]3C(=O)N[C@H](C(N)=O)CSSC1(C)C)C2=O	–
–	–	6.24	38	–	CC(C)C[C@H]1C(=O)N[C@@H](Cc2ccc(O)cc2)C(=O)C(=O)N2CCC[C@H]2C(=O)N[C@H](C(=O)N[C@@H](CC(N)=O)C(=O)NCC(=O)N2CCC[C@H]2C(N)=O)CCCCNC(=O)C[C@H](NC(=O)[C@H](Cc2ccccc2)NC(=O)CSCC(=O)N[C@@H](CCC(N)=O)C(=O)N[C@@H](CCCNC(=N)N)C(=O)N[C@@H](Cc2ccccc2)C(=O)N[C@H]2CC(=O)NCCCC[C@@H](C(=O)N[C@@H](CC(N)=O)C(=O)NCC(=O)N3CCC[C@H]3C(N)=O)NC(=O)[C@@H]3CCCN3C(=O)C(=O)[C@H](Cc3ccc(O)cc3)NC(=O)[C@H](CC(C)C)N(C)C(=O)CN(C)C(=O)CNC(=O)[C@H](Cc3ccccc3)NC(=O)[C@H](Cc3c[nH]cn3)NC(=O)CNC(=O)[C@H]([C@@H](C)O)NC2=O)C(=O)N[C@@H]([C@@H](C)O)C(=O)NCC(=O)N[C@@H](Cc2c[nH]cn2)C(=O)N[C@@H](Cc2ccccc2)C(=O)NCC(=O)N(C)CC(=O)N1C (I: QRFDTGHFG[Sar][NMeL][X1]PKNGP-NH2 / II: FDTGHFG[Sar][NMeL][X1]PKNGP-NH2; lactam I:4-I:14, II:2-II:12; linker I:N-II:N via X4)	–
–	–	6.22	37	–	CC(C)C[C@H]1C(=O)N[C@@H](Cc2ccc(O)cc2)C(=O)C(=O)N2CCC[C@H]2C(=O)N[C@H](C(=O)N[C@@H](CC(N)=O)C(=O)NCC(=O)N2CCC[C@H]2C(N)=O)CCCCNC(=O)C[C@H](NC(=O)[C@H](Cc2ccccc2)NC(=O)CSCCC(=O)NCCCN(CCCNC(=O)CCSCC(=O)N[C@@H](CCC(N)=O)C(=O)N[C@@H](CCCNC(=N)N)C(=O)N[C@@H](Cc2ccccc2)C(=O)N[C@H]2CC(=O)NCCCC[C@@H](C(=O)N[C@@H](CC(N)=O)C(=O)NCC(=O)N3CCC[C@H]3C(N)=O)NC(=O)[C@@H]3CCCN3C(=O)C(=O)[C@H](Cc3ccc(O)cc3)NC(=O)[C@H](CC(C)C)N(C)C(=O)CN(C)C(=O)CNC(=O)[C@H](Cc3ccccc3)NC(=O)[C@H](Cc3c[nH]cn3)NC(=O)CNC(=O)[C@H]([C@@H](C)O)NC2=O)CC(=O)NCC(=O)O)C(=O)N[C@@H]([C@@H](C)O)C(=O)NCC(=O)N[C@@H](Cc2c[nH]cn2)C(=O)N[C@@H](Cc2ccccc2)C(=O)NCC(=O)N(C)CC(=O)N1C	–
6.59	7.37	6.37	–	–	CC(=O)N[C@@H](CCCNC(=N)N)C(=O)N[C@@H](Cc1ccccc1)C(=O)N[C@@H]1C(=O)N[C@@H]([C@@H](C)O)C(=O)NCC(=O)N[C@@H](Cc2cnc[nH]2)C(=O)N[C@@H](Cc2ccccc2)C(=O)N[C@H]2CCCN(CC(=O)N(C)[C@@H](CC(C)C)C(=O)N[C@@H](Cc3ccc(O)cc3)C(=O)C(=O)N3CCC[C@H]3C(=O)N[C@H](C(N)=O)CSSC1(C)C)C2=O	–
–	–	8.59	–	200	CC(C)C[C@H]1C(=O)N[C@@H](Cc2ccc(O)cc2)C(=O)C(=O)N2CCC[C@H]2C(=O)N[C@H](C(N)=O)CSSC(C)(C)[C@H](NC(=O)[C@H](Cc2ccccc2)NC(=O)[C@H](CCCNC(=N)N)NC(=O)CN(C)CCNC(=O)CCC(=O)N[C@@H](CCCNC(=N)N)C(=O)N[C@@H](Cc2ccccc2)C(=O)N[C@@H]2C(=O)N[C@@H]([C@@H](C)O)C(=O)NCC(=O)N[C@@H](Cc3c[nH]cn3)C(=O)N[C@@H](Cc3ccccc3)C(=O)NCC(=O)N(C)CC(=O)N(C)[C@@H](CC(C)C)C(=O)N[C@H](Cc3ccc(O)cc3)C(=O)C(=O)N3CCC[C@H]3C(=O)N[C@H](C(N)=O)CSSC2(C)C)C(=O)N[C@@H]([C@@H](C)O)C(=O)NCC(=O)N[C@@H](Cc2c[nH]cn2)C(=O)N[C@@H](Cc2ccccc2)C(=O)NCC(=O)N(C)CC(=O)N1C	Active
–	–	8.34	–	110	CC(C)C[C@H]1C(=O)N[C@@H](Cc2ccc(O)cc2)C(=O)C(=O)N2CCC[C@H]2C(=O)N[C@H](C(N)=O)CSSC(C)(C)[C@H](NC(=O)[C@H](Cc2ccccc2)NC(=O)[C@H](CCCNC(=N)N)NC(=O)C[C@H](C)C(=O)N[C@@H](CCCNC(=N)N)C(=O)N[C@@H](Cc2ccccc2)C(=O)N[C@@H]2C(=O)N[C@@H]([C@@H](C)O)C(=O)NCC(=O)N[C@@H](Cc3c[nH]cn3)C(=O)N[C@@H](Cc3ccccc3)C(=O)NCC(=O)N(C)CC(=O)N(C)[C@@H](CC(C)C)C(=O)N[C@@H](Cc3ccc(O)cc3)C(=O)C(=O)N3CCC[C@H]3C(=O)N[C@H](C(N)=O)CSSC2(C)C)C(=O)N[C@@H]([C@@H](C)O)C(=O)NCC(=O)N[C@@H](Cc2c[nH]cn2)C(=O)N[C@@H](Cc2ccccc2)C(=O)NCC(=O)N(C)CC(=O)N1C	–
–	–	–	9.2	–	CC(C)C[C@H]1C(=O)N[C@@H](Cc2ccc(O)cc2)C(=O)C(=O)N2CCC[C@H]2C(=O)N[C@H](C(=O)N[C@@H](CC(N)=O)C(=O)NCC(=O)N2CCC[C@H]2C(N)=O)CCCCNC(=O)C[C@H](NC(=O)[C@H](Cc2ccccc2)NC(=O)CSCCC(=O)NCCC(=O)NCCCN(C)CCCNC(=O)CCNC(=O)CCSCC(=O)N[C@@H](CCC(N)=O)C(=O)N[C@@H](CCCNC(=N)N)C(=O)N[C@@H](Cc2ccccc2)C(=O)N[C@H]2CC(=O)NCCCC[C@@H](C(=O)N[C@@H](CC(N)=O)C(=O)NCC(=O)N3CCC[C@H]3C(N)=O)NC(=O)[C@@H]3CCCN3C(=O)C(=O)[C@H](Cc3ccc(O)cc3)NC(=O)[C@H](CC(C)C)N(C)C(=O)CN(C)C(=O)CNC(=O)[C@H](Cc3ccccc3)NC(=O)[C@H](Cc3c[nH]cn3)NC(=O)CNC(=O)[C@H]([C@@H](C)O)NC2=O)C(=O)N[C@@H]([C@@H](C)O)C(=O)NCC(=O)N[C@@H](Cc2c[nH]cn2)C(=O)N[C@@H](Cc2ccccc2)C(=O)NCC(=O)N(C)CC(=O)N1C (I: QRFDTGHFG[Sar][NMeL][X1]PKNGP-NH2 / II: FDTGHFG[Sar][NMeL][X1]PKNGP-NH2; lactam I:4-I:14, II:2-II:12; linker I:N-II:N via X3)	–
4.43	5.28	4.40	–	–	CC(=O)N[C@@H](CCC(N)=O)C(=O)N[C@@H](CCCNC(=N)N)C(=O)N[C@@H](Cc1ccccc1)C(=O)N[C@H]1CSSC[C@@H](C(=O)N[C@@H](CC(N)=O)C(=O)NCC(=O)N2CCC[C@H]2C(N)=O)NC(=O)[C@@H]2CCCN2C(=O)C(=O)[C@H](Cc2ccc(O)cc2)NC(=O)[C@H](CC(C)C)NC(=O)CNC(=O)CNC(=O)[C@H](Cc2ccccc2)NC(=O)[C@H](Cc2cnc[nH]2)NC(=O)CNC(=O)[C@H]([C@@H](C)O)NC1=O	–
